Source: PubChem
HTR1A agonist – agonists of human 5-HT1a serotonin receptor. activation, % at 10 µM. hit rate 0.56% among 65,000. P08908. CHO 5-HT1a Ga15 NFAT-bla reporter, FRET ratio; 0% basal, 100% maximal reference agonist;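 active = activation above the screen-wide mean activation plus 3 SD, cut at about 19% in these data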;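 note: 0% = DMSO wells and 100% = 5-CT at EC100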
S1P1 ag pot – agonists and agonism potentiators of human S1P1 receptor | P21453 | S1P1 CRE-bla cells, forskolin, beta-lactamase FRET, potentiator mode; S1P1 agonist co-added at EC20, 2 nM; 100% = saturating reference agonist, 0% = basal | activation, % at 9.5 µM | hit rate 0.57% among 56,000;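 active = activation above a cutoff set at the mean activation of all tested compounds plus 3 SD, cut at about 54% in these data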;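 note: forskolin at 4 µM as EC80 and the EC20 agonist is SEW2871; 100% = SEW2871 at its EC100 plus forskolin at EC80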
HTR1E antagonist – antagonists of human 5-HT1E serotonin receptor | AID 571 | CHO 5-HT1E Ga15 NFAT-bla reporter, FRET, antagonist | inhibition, % at 6 µM | hit rate 0.99% among 65,000;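 active = inhibition above a set limit, the mean inhibition across every tested compound plus 3 SD, cut at about 29% in these data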;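 note: signal is the 460 over 535 nm emission ratio of beta-lactamase substrate; 0% = agonist plus DMSO wells and 100% = wells without agonist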
Target sequence (P28566 whole entry, looked up): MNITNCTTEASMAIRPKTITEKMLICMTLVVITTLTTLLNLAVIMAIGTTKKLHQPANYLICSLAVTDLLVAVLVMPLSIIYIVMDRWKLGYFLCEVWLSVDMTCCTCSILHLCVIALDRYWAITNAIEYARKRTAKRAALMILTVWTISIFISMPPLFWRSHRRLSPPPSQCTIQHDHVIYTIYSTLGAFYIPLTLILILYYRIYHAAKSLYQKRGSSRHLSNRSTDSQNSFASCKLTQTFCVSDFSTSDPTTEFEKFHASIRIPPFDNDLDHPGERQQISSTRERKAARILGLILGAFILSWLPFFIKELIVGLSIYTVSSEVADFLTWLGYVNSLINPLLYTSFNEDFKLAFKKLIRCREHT
S1P3 ag – agonists of human S1P3 receptor. Q99500. S1P3 NFAT-BLA reporter cells, agonism, FRET ratio; relative to 1 µM S1P, basal subtracted. activation, % at 4.5 µM. hit rate 0.1% among 60,000;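 active = activation above the screen-wide mean plus 3 SD, cut at about 4.5% in these data, passing the limit was not always enough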
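Assay system: CHO cells stably expressing human S1P3, Gα16 and NFAT-β-lactamase reporter. Timing: overnight plating, 4 h compound 37 °C, 2 h substrate RT. Signal: β-lactamase FRET emission ratio 460/535 nm. Measure: percent activation versus median 1 µM S1P response, basal-subtracted, per plate. Repeats: primary screen single test, confirmation screen in triplicate.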
HTR1E agonist – 5-HT1E (human) receptor agonism. CHO 5-HT1E Ga15 NFAT-bla reporter, FRET; 0% DMSO wells, 100% control agonist wells. activation, % at 6 µM. hit rate 0.69% among 65,000;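 active = activation above a set limit, the screen-wide mean activation plus 3 SD, cut at about 8.5% in these data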;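 note: 100% = positive control agonist at 1 µM giving full maximal response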
5HT1a antag – antagonists of human 5-HT1a serotonin receptor; AID 612; inhibition, % at 10 µM; P08908; hit rate 0.68% among 62,000; CHO 5-HT1a Ga15 NFAT-bla reporter, antagonist mode;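 active = inhibition above the mean of all tested compounds plus 3 SD, cut at about 43% in these data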;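 note: receptor stimulated by 5-CT agonist at 100 nM near EC80; beta-lactamase reporter measured by ratiometric fluorescence of a cleavable substrate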
* marks the source's active call; other numbers are inactive results; . = not tested or not shown. Hits are enriched below; roughly 3% of the tested compounds scored in any of these assays.

SMILES	HTR1A agonist	S1P1 ag pot	HTR1E antagonist	S1P3 ag	HTR1E agonist	5HT1a antag
CC(C)(C)NC(=O)CN(C(=O)CS(=O)CC(=O)Nc1ccc(F)cc1)c1ccc(Cl)cc1 (configuration not stated)	-3.7	9.9	13.9	-0.8	-1.1	13.0
O=C1c2oc3ccc(F)cc3c(=O)c2C(c2cccc(O)c2)N1CCCN1CCOCC1 (configuration not stated)	0.5	3.2	-0.6	-0.3	30.1*	-14.2
Cc1[nH]nc2c1C(c1ccccc1F)CC(=O)N2 (configuration not stated)	-3.4	-26.2	-2.5	0.0	-1.2	-2.7
COCCOC(=O)c1[nH]c2c(c1C)C(=O)CC(c1cc(OC)ccc1OC)C2 (configuration not stated)	-0.5	6.9	21.8	-0.7	-0.5	26.9
Cc1ccc2c(c1)N(CC(=O)NCCc1c[nH]c3ccccc13)C(=O)CO2	-0.6	18.6	6.0	-0.3	0.1	12.9
CCOc1ccc(C(C)=O)cc1N1C(=O)C2C3C=CC(C3)C2C1=O (configuration not stated)	-4.3	-7.7	7.9	-0.3	-0.4	1.0
O=S1(=O)C=C(Sc2nc3ccccc3s2)c2ccccc21	-3.8	114.0*	106.0*	-1.9	-0.4	98.5*
COc1ccc(-c2nnc(SCc3ccccc3F)o2)cc1OC	-1.4	42.1	29.9*	1.1	-0.3	9.7
COc1ccc(C2(C)NC(=O)N(Cc3cc(Cl)cc4c3OCOC4)C2=O)cc1OC (configuration not stated)	3.8	7.3	12.1	0.6	0.2	-1.8
CC(C)C(c1nnnn1Cc1cccs1)N1CCN(C2CCCC2)CC1 (configuration not stated)	31.4*	2.3	-2.3	0.4	1.1	17.0
COc1cc2c(cc1OC)C(c1ccccc1O)N(C1CC(=O)N(c3ccccc3)C1=O)CC2 (configuration not stated)	1.0	-1.5	12.2	-0.3	0.5	4.2
COc1cc(C(=O)Oc2c(CN3CCOCC3)cc(Cl)c3cccnc23)cc(OC)c1OC	0.5	-31.6	38.4*	-1.4	1.7	17.8
COc1ccccc1-c1nnc2n1N=C(c1ccc(O)c(O)c1)CS2	-0.4	0.2	65.6*	-5.0	-0.7	.
CCN(C(=O)C1CCCCC1)c1nnc(-c2cccnc2)s1	1.5	99.0*	2.7	-0.3	0.3	3.1
COc1ccc(-c2ccc(SCC(=O)N3CCCC3)nn2)cc1OC	-2.4	-27.5	30.4*	1.5	-0.3	-2.9
Cc1ccc(-c2noc(CN3C(C)CCCC3C)n2)cc1 (configuration not stated)	-2.5	-23.2	-5.3	-1.0	0.1	14.0
O=C(CN(Cc1ccco1)C(=O)CCC(=O)Nc1ccccn1)NCCc1ccccc1	-1.3	14.8	-3.0	-1.0	-0.6	4.1
COc1ccc(OC)c(CCNC(=O)CC2Oc3ccc(C)cc3NC2=O)c1 (configuration not stated)	-3.7	-20.2	-0.1	-0.2	0.2	2.4
Nc1nonc1C(=O)NCCNCc1cc(Br)ccc1OCc1ccc(F)cc1	-0.8	92.9*	10.1	-2.4	-0.3	49.4*
C=CCSC1=C(C#N)C(c2ccc(OCC)cc2)CC(=O)N1 (configuration not stated)	0.8	2.0	5.4	-0.9	0.0	-6.4
COc1ccc(N2CCN(CC(O)c3c[nH]c4ccc(OC)cc34)CC2C)cc1 (configuration not stated)	22.9*	-0.7	3.4	-0.6	-0.1	19.4
COc1ccc(S(=O)(=O)n2nc(-c3cc(OC)c(OC)c(OC)c3)cc2N)cc1OC	0.0	-50.1	-2.6	0.3	-0.3	-16.5
CCOC(=O)N1CCN(CCC(=O)Nc2cccc(Br)c2)CC1	0.8	24.3	7.5	-0.5	-0.6	11.9
Cc1cc(NC(=O)CN2CCCC2c2nc3ccccc3s2)no1 (configuration not stated)	1.2	-4.9	-18.2	-0.1	-1.6	-6.5
c1ccc(-c2cccc(-c3ccccn3)n2)nc1	-2.3	-5.2	45.1*	-1.6	-2.1	59.3*
O=C(Nc1ccc(Oc2ccc(NC(=O)c3ccco3)c(NC(=O)c3ccco3)c2)cc1)c1ccco1	-1.6	-10.0	18.1	0.3	-1.2	58.8*
Nc1nnnn1/N=C/C(Br)=C/c1ccccc1	-1.8	71.1	47.5*	-1.4	1.4	85.4*
